This is an account of results in ChEMBL document CHEMBL1143106, “Synthesis, SAR, and antibacterial activity of novel oxazolidinone analogues possessing urea functionality” (2008).

Values after ≈ are worked out from the molar mass of the structure shown.

Common to all, as to format: functional
Assay [1] relates to Enterococcus faecium. Briefly: Antimicrobial activity against vancomycin-resistant Enterococcus faecium ATCC 12202.
Assay [2] concerns Staphylococcus aureus. Briefly: Antimicrobial activity against methicillin-resistant Staphylococcus aureus ATCC 33591.
Assay [3] has as its system Enterococcus faecalis. Description: Antimicrobial activity against vancomycin-resistant Enterococcus faecalis NCTC-12201.
Assay [4] concerns Enterococcus faecalis. Description: Antimicrobial activity against vancomycin-sensitive Enterococcus faecalis ATCC 29212.
The test system of assay [5] is Staphylococcus aureus. Description: Antimicrobial activity against Staphylococcus aureus.
Assay [6] has as its system Staphylococcus aureus. Briefly: Antimicrobial activity against Staphylococcus aureus ATCC 29213.
The subject of assay [7] is Enterococcus faecium. Description: Antimicrobial activity against vancomycin-resistant Enterococcus faecium ATCC 12202 infected in sc dosed mouse. The procedure, abridged: (§1)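 Mice with systemic infection; dosing was oral (po line) or subcutaneous (sc line); ED50 reported in mg/kg.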
Assay [8] relates to Enterococcus faecium. Description: Antimicrobial activity against vancomycin-resistant Enterococcus faecium ATCC 12202 infected in po dosed mouse. The gist of the method:
as §1

Turning to `CC(=O)NC[C@H]1CN(c2ccc(N3CCN(C(=O)NCc4ccc(Cl)cc4)CC3)c(F)c2)C(=O)O1`, the MIC against Enterococcus faecium [1] worked out at 4 µg/mL (≈ 7.94 µM); with Staphylococcus aureus [2], 4 µg/mL (≈ 7.94 µM); against Enterococcus faecalis [3], 2 µg/mL (≈ 3.97 µM); with Enterococcus faecalis [4] it was 4 µg/mL (≈ 7.94 µM); against Staphylococcus aureus [5], 4 µg/mL (≈ 7.94 µM); in the assay with Staphylococcus aureus [6] it was 4 µg/mL (≈ 7.94 µM).

As to `CNC(=O)N1CCN(c2ccc(N3C[C@H](CNC(C)=O)OC3=O)cc2F)CC1`, the MIC against Enterococcus faecium [1] stood at 4 µg/mL (≈ 10.2 µM); in the assay with Staphylococcus aureus [2], 4 µg/mL (≈ 10.2 µM); against Enterococcus faecalis [3] it was 2 µg/mL (≈ 5.08 µM); against Enterococcus faecalis [4], 4 µg/mL (≈ 10.2 µM); with Staphylococcus aureus [5], 4 µg/mL (≈ 10.2 µM); in the assay with Staphylococcus aureus [6], 4 µg/mL (≈ 10.2 µM).

Consider `CC(=O)NC[C@H]1CN(c2ccc(N3CCN(C(=O)NO)CC3)c(F)c2)C(=O)O1`, for which the MIC against Enterococcus faecium [1] was determined as 2 µg/mL (≈ 5.06 µM); against Staphylococcus aureus [2] it was 4 µg/mL (≈ 10.1 µM); in the assay on Enterococcus faecalis [3] it was 2 µg/mL (≈ 5.06 µM); in the assay with Enterococcus faecalis [4] it was 4 µg/mL (≈ 10.1 µM); with Staphylococcus aureus [5] it was 2 µg/mL (≈ 5.06 µM); in the assay on Staphylococcus aureus [6], 4 µg/mL (≈ 10.1 µM).

Take `CN[C@H](CC(C)C)C(=O)N[C@H]1C(=O)N[C@@H](CC(N)=O)C(=O)N[C@H]2C(=O)N[C@H]3C(=O)N[C@H](C(=O)N[C@H](C(=O)O)c4cc(O)cc(O)c4-c4cc3ccc4O)[C@H](O)c3ccc(c(Cl)c3)Oc3cc2cc(c3O[C@@H]2O[C@H](CO)[C@@H](O)[C@H](O)[C@H]2O[C@H]2C[C@](C)(N)[C@H](O)[C@H](C)O2)Oc2ccc(cc2Cl)[C@H]1O` [VANCOMYCIN]: the minimal inhibitory concentration (MIC) against Enterococcus faecium [1] was above 32 µg/mL; with Enterococcus faecalis [3], above 32 µg/mL; with Enterococcus faecalis [4], 2 µg/mL (≈ 1.38 µM). Besides, the ED50 with Enterococcus faecium [7] is 3.93 mg/kg.

As for `CC(=O)NC[C@H]1CN(c2ccc(N3CCN(C(=O)Nc4ccccn4)CC3)c(F)c2)C(=O)O1`, the MIC in the assay with Enterococcus faecium [1] was found to be 1 µg/mL (≈ 2.19 µM); in the assay on Staphylococcus aureus [2] it was 2 µg/mL (≈ 4.38 µM); against Enterococcus faecalis [3], 1 µg/mL (≈ 2.19 µM); against Enterococcus faecalis [4], 1 µg/mL (≈ 2.19 µM); in the assay with Staphylococcus aureus [5], 2 µg/mL (≈ 4.38 µM); with Staphylococcus aureus [6], 2 µg/mL (≈ 4.38 µM).

As to `CC(=O)NC[C@H]1CN(c2ccc(N3CCN(C(=O)NC(C)=O)CC3)c(F)c2)C(=O)O1`, the MIC came out at 4 µg/mL (≈ 9.49 µM) in the assay on Enterococcus faecium [1]; 8 µg/mL (≈ 19 µM) in the assay on Staphylococcus aureus [2]; 4 µg/mL (≈ 9.49 µM) against Enterococcus faecalis [3]; 8 µg/mL (≈ 19 µM) against Enterococcus faecalis [4]; 8 µg/mL (≈ 19 µM) against Staphylococcus aureus [5]; 16 µg/mL (≈ 38 µM) against Staphylococcus aureus [6].

As for `CC(=O)NC[C@H]1CN(c2ccc(N3CCOCC3)c(F)c2)C(=O)O1` [LINEZOLID], the MIC against Enterococcus faecium [1] is 2 µg/mL (≈ 5.93 µM). This molecule also yielded an ED50 in the assay on Enterococcus faecium [8] of 3.91 mg/kg.

Regarding `COc1ccc(CNC(=O)N2CCN(c3ccc(N4C[C@H](CNC(C)=O)OC4=O)cc3F)CC2)cc1`, the minimal inhibitory concentration (MIC) in the assay with Enterococcus faecium [1] amounted to 2 µg/mL (≈ 4 µM); against Staphylococcus aureus [2] it was 2 µg/mL (≈ 4 µM); against Enterococcus faecalis [3], 2 µg/mL (≈ 4 µM); against Enterococcus faecalis [4], 2 µg/mL (≈ 4 µM); in the assay with Staphylococcus aureus [5], 2 µg/mL (≈ 4 µM); in the assay with Staphylococcus aureus [6] it was 4 µg/mL (≈ 8.01 µM).

For the molecule `CC(=O)NC[C@H]1CN(c2ccc(N3CCN(C(=O)Nc4ccon4)CC3)c(F)c2)C(=O)O1`, the MIC with Enterococcus faecium [1] was 4 µg/mL (≈ 8.96 µM); against Staphylococcus aureus [2], 4 µg/mL (≈ 8.96 µM); against Enterococcus faecalis [3], 2 µg/mL (≈ 4.48 µM); in the assay with Enterococcus faecalis [4] it was 2 µg/mL (≈ 4.48 µM); against Staphylococcus aureus [5], 4 µg/mL (≈ 8.96 µM); with Staphylococcus aureus [6], 4 µg/mL (≈ 8.96 µM).

Take `CC(=N)NC(=O)N1CCN(c2ccc(N3C[C@H](CNC(C)=O)OC3=O)cc2F)CC1`: the MIC in the assay on Enterococcus faecium [1] was determined as 4 µg/mL (≈ 9.51 µM); in the assay with Staphylococcus aureus [2], 4 µg/mL (≈ 9.51 µM); against Enterococcus faecalis [3], 2 µg/mL (≈ 4.76 µM); against Enterococcus faecalis [4] it was 2 µg/mL (≈ 4.76 µM); against Staphylococcus aureus [5], 4 µg/mL (≈ 9.51 µM); in the assay with Staphylococcus aureus [6], 4 µg/mL (≈ 9.51 µM).

For the molecule `CC(=O)NC[C@H]1CN(c2ccc(N3CCN(C(=O)Nc4ccccc4)CC3)c(F)c2)C(=O)O1`, the MIC in the assay on Enterococcus faecium [1] was 2 µg/mL (≈ 4.39 µM); against Staphylococcus aureus [2], 4 µg/mL (≈ 8.78 µM); with Enterococcus faecalis [3] it was 2 µg/mL (≈ 4.39 µM); in the assay with Enterococcus faecalis [4], 2 µg/mL (≈ 4.39 µM); in the assay with Staphylococcus aureus [5], 2 µg/mL (≈ 4.39 µM); against Staphylococcus aureus [6], 4 µg/mL (≈ 8.78 µM). Further, the ED50 in the assay with Enterococcus faecium [8] is above 10 mg/kg.

As for `CC(=O)NC[C@H]1CN(c2ccc(N3CCN(C(=O)Nc4cccc(F)c4)CC3)c(F)c2)C(=O)O1`, the MIC in the assay with Enterococcus faecium [1] amounted to 2 µg/mL (≈ 4.22 µM); against Staphylococcus aureus [2] it was 2 µg/mL (≈ 4.22 µM); in the assay on Enterococcus faecalis [3], 1 µg/mL (≈ 2.11 µM); in the assay on Enterococcus faecalis [4], 2 µg/mL (≈ 4.22 µM); in the assay with Staphylococcus aureus [5], 2 µg/mL (≈ 4.22 µM); in the assay with Staphylococcus aureus [6], 4 µg/mL (≈ 8.45 µM). Also, the ED50 in the assay with Enterococcus faecium [8] is 18.4 mg/kg.

For the molecule `COc1ccc(NC(=O)N2CCN(c3ccc(N4C[C@H](CNC(C)=O)OC4=O)cc3F)CC2)c(OC)c1`, the minimum inhibitory concentration (MIC) in the assay on Enterococcus faecium [1] came to 4 µg/mL (≈ 7.76 µM); in the assay on Staphylococcus aureus [2], 4 µg/mL (≈ 7.76 µM); against Enterococcus faecalis [3], 2 µg/mL (≈ 3.88 µM); in the assay on Enterococcus faecalis [4] it was 2 µg/mL (≈ 3.88 µM); with Staphylococcus aureus [5], 4 µg/mL (≈ 7.76 µM); against Staphylococcus aureus [6] it was 4 µg/mL (≈ 7.76 µM).

On to `CC(=O)NC[C@H]1CN(c2ccc(N3CCN(C(=O)NC4CCCCCC4)CC3)c(F)c2)C(=O)O1`, for which the MIC is 4 µg/mL (≈ 8.41 µM) against Enterococcus faecium [1]; 4 µg/mL (≈ 8.41 µM) in the assay with Staphylococcus aureus [2]; 2 µg/mL (≈ 4.21 µM) against Enterococcus faecalis [3]; 4 µg/mL (≈ 8.41 µM) with Enterococcus faecalis [4]; 4 µg/mL (≈ 8.41 µM) in the assay on Staphylococcus aureus [5]; 4 µg/mL (≈ 8.41 µM) against Staphylococcus aureus [6].

As to `CC(=O)NC[C@H]1CN(c2ccc(N3CCN(C(=O)NC4CCCC4)CC3)c(F)c2)C(=O)O1`, the MIC with Enterococcus faecium [1] was 4 µg/mL (≈ 8.94 µM); against Staphylococcus aureus [2] it was 8 µg/mL (≈ 17.9 µM); against Enterococcus faecalis [3], 4 µg/mL (≈ 8.94 µM); against Enterococcus faecalis [4], 4 µg/mL (≈ 8.94 µM); in the assay with Staphylococcus aureus [5] it was 8 µg/mL (≈ 17.9 µM); against Staphylococcus aureus [6] it was 8 µg/mL (≈ 17.9 µM).

As for `COc1ccccc1NC(=O)N1CCN(c2ccc(N3C[C@H](CNC(C)=O)OC3=O)cc2F)CC1`, the MIC in the assay on Enterococcus faecium [1], with Staphylococcus aureus [2], against Enterococcus faecalis [3], in the assay with Enterococcus faecalis [4], in the assay with Staphylococcus aureus [5] and with Staphylococcus aureus [6] was 2 µg/mL (≈ 4.12 µM) each time. This molecule showed an ED50 with Enterococcus faecium [8] of 9.1 mg/kg.

Consider `CC(=O)NC[C@H]1CN(c2ccc(N3CCN(C(=O)Nc4nccs4)CC3)c(F)c2)C(=O)O1`, for which the MIC is 1 µg/mL (≈ 2.16 µM) with Enterococcus faecium [1]; 2 µg/mL (≈ 4.32 µM) against Staphylococcus aureus [2]; 1 µg/mL (≈ 2.16 µM) against Enterococcus faecalis [3]; 1 µg/mL (≈ 2.16 µM) in the assay with Enterococcus faecalis [4]; 2 µg/mL (≈ 4.32 µM) in the assay with Staphylococcus aureus [5]; 2 µg/mL (≈ 4.32 µM) in the assay with Staphylococcus aureus [6]. The 50% effect level in the assay with Enterococcus faecium [8] (ED50) was put at a dose of 18.4 mg/kg.

As to `CC(=O)NC[C@H]1CN(c2ccc(N3CCN(C(=O)Nc4ccc(Cl)cc4Cl)CC3)c(F)c2)C(=O)O1`, the MIC was determined as 2 µg/mL (≈ 3.81 µM) in the assay with Enterococcus faecium [1]; 1 µg/mL (≈ 1.91 µM) with Staphylococcus aureus [2]; 1 µg/mL (≈ 1.91 µM) in the assay with Enterococcus faecalis [3]; 2 µg/mL (≈ 3.81 µM) in the assay with Enterococcus faecalis [4]; 2 µg/mL (≈ 3.81 µM) against Staphylococcus aureus [5]; 2 µg/mL (≈ 3.81 µM) with Staphylococcus aureus [6]. This molecule showed an ED50 in the assay with Enterococcus faecium [8] above 10 mg/kg.

Regarding `CC(=O)NC[C@H]1CN(c2ccc(N3CCN(C(=O)Nc4ccccc4Cl)CC3)c(F)c2)C(=O)O1`, the MIC was 2 µg/mL (≈ 4.08 µM) with Enterococcus faecium [1]; 2 µg/mL (≈ 4.08 µM) in the assay with Staphylococcus aureus [2]; 2 µg/mL (≈ 4.08 µM) with Enterococcus faecalis [3]; 2 µg/mL (≈ 4.08 µM) against Enterococcus faecalis [4]; 2 µg/mL (≈ 4.08 µM) in the assay with Staphylococcus aureus [5]; 4 µg/mL (≈ 8.16 µM) against Staphylococcus aureus [6].

On to `CC(=O)NC[C@H]1CN(c2ccc(N3CCN(C(N)=O)CC3)c(F)c2)C(=O)O1`, for which the MIC worked out at 2 µg/mL (≈ 5.27 µM) in the assay on Enterococcus faecium [1]; 2 µg/mL (≈ 5.27 µM) against Staphylococcus aureus [2]; 2 µg/mL (≈ 5.27 µM) against Enterococcus faecalis [3]; 2 µg/mL (≈ 5.27 µM) against Enterococcus faecalis [4]; 2 µg/mL (≈ 5.27 µM) against Staphylococcus aureus [5]; 4 µg/mL (≈ 10.5 µM) in the assay with Staphylococcus aureus [6]. The molecule further returned an ED50 in the assay with Enterococcus faecium [8] of 13.8 mg/kg.

Turning to `CC(=O)NC[C@H]1CN(c2ccc(N3CCN(C(=O)NC4CC4)CC3)c(F)c2)C(=O)O1`, the MIC came out at 4 µg/mL (≈ 9.54 µM) against Enterococcus faecium [1]; 8 µg/mL (≈ 19.1 µM) in the assay with Staphylococcus aureus [2]; 4 µg/mL (≈ 9.54 µM) in the assay with Enterococcus faecalis [3]; 8 µg/mL (≈ 19.1 µM) against Enterococcus faecalis [4]; 8 µg/mL (≈ 19.1 µM) in the assay with Staphylococcus aureus [5]; 16 µg/mL (≈ 38.1 µM) against Staphylococcus aureus [6].

The MIC is the lowest concentration found to suppress growth. Read a low MIC as a more susceptible organism. By ED50 is commonly meant the dose at which the effect has come halfway, by size or by number of responders.
